From ChEMBL document CHEMBL1126127, “Nonprostanoid prostacyclin mimetics. 2. 4,5-Diphenyloxazole derivatives” (J Med Chem, 1992) come the findings set out here.

The IC50 is the concentration needed to halve the response being measured. Read a high IC50 as lower potency.

The experiment is described as follows: Inhibition of ADP-induced human platelet aggregation. The format is functional. In outline:
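ADP-induced aggregation of human platelets measured in platelet-rich plasma by aggregometry. Protocol follows earlier reports. IC50 values come from a single experiment or from the mean of duplicates.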
Regarding `O=C(O)c1cccc(OCCCc2nc(-c3ccccc3)c(-c3ccccc3)o2)c1`, the IC50 is greater than 80 µM.
Then `O=C(O)COc1cccc(-c2nc(-c3ccccc3)c(-c3ccccc3)o2)c1`, with greater than 84 µM.
Then `c1ccc(-c2nc(CCc3cccc(OCC4N=NN=N4)c3)oc2-c2ccccc2)cc1`, with 1.5 µM.
Take `O=C(O)CCCCOc1ccccc1Cc1nc(-c2ccccc2)c(-c2ccccc2)o1`: the IC50 is greater than 74 µM.
In the case of `O=C(O)COc1cccc(/C=C/c2nc(-c3ccccc3)c(-c3ccccc3)o2)c1` it was 13 µM.
As to `O=C(O)c1cccc(OCCCCc2nc(-c3ccccc3)c(-c3ccccc3)o2)c1`, the IC50 was greater than 77 µM.
In the case of `O=C(O)CCCCCCCCc1nc(-c2ccccc2)c(-c2ccccc2)o1` it was 2.5 µM.
`O=C(O)COc1ccccc1CCc1nc(-c2ccccc2)c(-c2ccccc2)o1` registered an IC50 greater than 80 µM.
`O=C(O)CCCCOc1ccccc1-c1nc(-c2ccccc2)c(-c2ccccc2)o1` yielded a 50% inhibitory concentration (IC50) greater than 77 µM.
`O=C(O)CCCCOc1cccc(-c2nc(-c3ccccc3)c(-c3ccccc3)o2)c1`: the IC50 came to 4.6 µM.
Then `O=C(O)CCCOc1ccc(Cc2nc(-c3ccccc3)c(-c3ccccc3)o2)cc1`, with greater than 76 µM; and `O=C(O)CCCCCCc1nc(-c2ccccc2)c(-c2ccccc2)o1`, with greater than 91 µM; and `O=C(O)/C=C/c1cccc(CCc2nc(-c3ccccc3)c(-c3ccccc3)o2)c1`, with 0.66 µM.
Then `O=C(O)CCCOc1ccccc1/C=C/c1nc(-c2ccccc2)c(-c2ccccc2)o1`, with greater than 75 µM; and `O=C(O)C(CCCCCCCc1nc(-c2ccccc2)c(-c2ccccc2)o1)C(=O)O`, with greater than 76 µM; and `O=C(O)CCCCOc1ccc(-c2nc(-c3ccccc3)c(-c3ccccc3)o2)cc1`, with greater than 77 µM.
In the case of `O=C(O)CCCOc1cccc(/C=C/c2nc(-c3ccccc3)c(-c3ccccc3)o2)c1` it was greater than 75 µM.
`CC(C)(Oc1cccc(CCc2nc(-c3ccccc3)c(-c3ccccc3)o2)c1)C(=O)O` showed an IC50 greater than 75 µM.
Consider `COc1ccc(/C=C/c2nc(-c3ccccc3)c(-c3ccccc3)o2)cc1OCC(=O)O`, for which the IC50 was greater than 75 µM.
Then `O=C(O)CCCOc1ccc(/C=C/c2nc(-c3ccccc3)c(-c3ccccc3)o2)cc1`, with greater than 75 µM; and `O=C(O)CCc1cccc(CCc2nc(-c3ccccc3)c(-c3ccccc3)o2)c1`, with 16 µM; and `O=C(O)CCCCCCCCCc1nc(-c2ccccc2)c(-c2ccccc2)o1`, with greater than 80 µM.
Then `O=C(O)CCCOc1ccccc1CCc1nc(-c2ccccc2)c(-c2ccccc2)o1`, with greater than 75 µM.
In the case of `O=C(O)c1ccc(OCCCCc2nc(-c3ccccc3)c(-c3ccccc3)o2)cc1` it was greater than 77 µM; in that of `O=C(O)COc1ccc(Cc2nc(-c3ccccc3)c(-c3ccccc3)o2)cc1`, greater than 82 µM; in that of `O=C(O)/C=C/c1cccc(OCc2nc(-c3ccccc3)c(-c3ccccc3)o2)c1`, 14 µM.
`COc1ccc(CCc2nc(-c3ccccc3)c(-c3ccccc3)o2)cc1OCC(=O)O` came in with an IC50 greater than 75 µM.
In the case of `COc1c(CCc2nc(-c3ccccc3)c(-c3ccccc3)o2)cccc1OCC(=O)O` it was 1.4 µM; in that of `O=C(O)CCc1cccc(OCc2nc(-c3ccccc3)c(-c3ccccc3)o2)c1`, greater than 80 µM; in that of `COc1ccc(OCC(=O)O)cc1/C=C/c1nc(-c2ccccc2)c(-c2ccccc2)o1`, greater than 75 µM.
In the case of `O=C(O)CCCOc1cccc(Cc2nc(-c3ccccc3)c(-c3ccccc3)o2)c1` it was greater than 76 µM; in that of `O=C(O)c1ccc(OCCCc2nc(-c3ccccc3)c(-c3ccccc3)o2)cc1`, 40 µM; in that of `O=C(O)COc1ccc(CCc2nc(-c3ccccc3)c(-c3ccccc3)o2)cc1`, 9 µM.
Then `O=C(O)COc1cccc(/C=C\c2nc(-c3ccccc3)c(-c3ccccc3)o2)c1`, with 0.18 µM; and `O=C(O)COc1ccc(/C=C/c2nc(-c3ccccc3)c(-c3ccccc3)o2)cc1`, with 10 µM; and `O=C(O)COc1cccc(CSc2nc(-c3ccccc3)c(-c3ccccc3)o2)c1`, with 9.6 µM.
For `O=C(O)CCCOc1ccccc1-c1nc(-c2ccccc2)c(-c2ccccc2)o1`, the IC50 is greater than 80 µM.
Then `O=C(O)COc1cccc(OCc2nc(-c3ccccc3)c(-c3ccccc3)o2)c1`, with 1.2 µM; and `O=C(O)COc1ccccc1/C=C/c1nc(-c2ccccc2)c(-c2ccccc2)o1`, with greater than 80 µM.
Then `O=C(O)COc1cccc(C#Cc2nc(-c3ccccc3)c(-c3ccccc3)o2)c1`, with 60 µM; and `O=C(O)CCCCc1nc(-c2ccccc2)c(-c2ccccc2)o1`, with greater than 100 µM.
Then `CC(Oc1cccc(CCc2nc(-c3ccccc3)c(-c3ccccc3)o2)c1)C(=O)O` (stereo not drawn), with 4 µM; and `O=C(O)CCCCCCCc1nc(-c2ccccc2)c(-c2ccccc2)o1`, with greater than 88 µM.
Consider `O=C(O)CCCc1nc(-c2ccccc2)c(-c2ccccc2)o1`, for which the IC50 is greater than 104 µM.
Then `O=C(O)COc1cccc(Cc2nc(-c3ccccc3)c(-c3ccccc3)o2)c1`, with greater than 82 µM; and `COc1ccc(OCC(=O)O)cc1CCc1nc(-c2ccccc2)c(-c2ccccc2)o1`, with greater than 75 µM; and `O=C(O)CCCOc1cccc(-c2nc(-c3ccccc3)c(-c3ccccc3)o2)c1`, with 80 µM.
In the case of `O=C(O)CCCOc1ccc(-c2nc(-c3ccccc3)c(-c3ccccc3)o2)cc1` it was greater than 80 µM; in that of `COc1c(/C=C/c2nc(-c3ccccc3)c(-c3ccccc3)o2)cccc1OCC(=O)O`, 0.5 µM.
In the case of `CCCCC[C@H](O)/C=C/[C@@H]1[C@H]2C/C(=C/CCCC(=O)O)O[C@H]2C[C@H]1O` [EPOPROSTENOL] it was 8 µM.
`CC#CCC(C)[C@H](O)/C=C/[C@@H]1[C@H]2C/C(=C/CCCC(=O)O)C[C@H]2C[C@H]1O` (stereo partly drawn) [ILOPROST] had an IC50 of 2 µM.
Regarding `O=C(O)CCCCCCCOc1nc(-c2ccccc2)c(-c2ccccc2)n1-c1ccccc1` [OCTIMIBATE], inhibition was half-maximal at 1.02 µM (IC50).
In the case of `O=C(O)CCc1nc(-c2ccccc2)c(-c2ccccc2)o1` [OXAPROZIN] it was greater than 100 µM.
